Numbered stars: 1 amine (or outer) side, 2 acyl side, 3 side chain; on linkers, the order of the positions; unused ones are H or OH. Square brackets hold non-standard residues; d marks the D form. Side chains are listed from the residue outwards. Peptide text beside a SMILES is read from it. * marks the point of attachment. ξ: configuration not given here. ξγGlu = O=C(O)C(CCC(=O)[*:2])N[*:1]; Palmitoyl = CCCCCCCCCCCCCCCC(=O)*; X1 = CCCCCCCCCC(CCCCC(=O)*)C(=O)O; ξK = NCCCCC(N)C(=O)O
Assays:
[1] = Plasma half life was determined in pigs; format: ADME, organism-based, Sus scrofa; conditions: pig
Method in brief: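 Landrace × Duroc × Yorkshire pigs, 25–50 kg, two per compound; single sc dose, 0.5 nmol/kg for analogues, 15 nmol/kg for GLP-1. Jugular catheter blood at 0–72 h, extra early samples for GLP-1; EDTA/aprotinin/bacitracin-stabilized plasma. Unextracted plasma assayed by N-terminal-specific GLP-1 radioimmunoassay against spiked pig-plasma calibrators; half-life calculated per pig, reported as mean ± SD.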

[2] = biological target: Glucagon-like peptide 1 receptor (Homo sapiens, UniProt P43220); test: Potency measured using recombinant human GLP-1 receptor expressed in Baby Hamster Kidney (BHK)cells; format: cell-based
Chain of Glucagon-like peptide 1 receptor (P43220 whole entry): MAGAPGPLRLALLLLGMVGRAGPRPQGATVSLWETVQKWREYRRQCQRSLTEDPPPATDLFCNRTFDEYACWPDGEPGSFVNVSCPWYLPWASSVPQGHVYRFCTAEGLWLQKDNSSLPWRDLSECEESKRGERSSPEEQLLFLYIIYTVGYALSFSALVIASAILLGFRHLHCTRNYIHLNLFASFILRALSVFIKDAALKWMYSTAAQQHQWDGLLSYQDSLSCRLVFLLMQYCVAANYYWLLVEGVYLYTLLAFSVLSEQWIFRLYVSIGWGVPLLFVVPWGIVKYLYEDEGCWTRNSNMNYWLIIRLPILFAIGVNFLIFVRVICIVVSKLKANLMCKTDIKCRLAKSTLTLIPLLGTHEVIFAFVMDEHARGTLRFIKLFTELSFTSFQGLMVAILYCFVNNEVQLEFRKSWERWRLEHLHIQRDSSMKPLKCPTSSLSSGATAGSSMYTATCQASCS

Row | half-life [1] [h] | EC50 [2] [nM] | SMILES
1 | 15 |  | CCCCCCCCCCCC(=O)NC(CCC(=O)NCCCC[C@H](NC(=O)[C@H](C)NC(=O)[C@H](C)NC(=O)[C@H](CCC(N)=O)NC(=O)CNC(=O)[C@H](CCC(=O)O)NC(=O)[C@H](CC(C)C)NC(=O)[C@H](Cc1ccc(O)cc1)NC(=O)[C@H](CO)NC(=O)[C@H](CO)NC(=O)[C@@H](NC(=O)[C@H](CC(=O)O)NC(=O)[C@H](CO)NC(=O)[C@@H](NC(=O)[C@H](Cc1ccccc1)NC(=O)[C@@H](NC(=O)CNC(=O)[C@H](CCC(=O)O)NC(=O)[C@H](C)NC(=O)[C@@H](N)Cc1c[nH]cn1)[C@@H](C)O)[C@@H](C)O)C(C)C)C(=O)N[C@@H](CCC(=O)O)C(=O)N[C@@H](Cc1ccccc1)C(=O)N[C@H](C(=O)N[C@@H](C)C(=O)N[C@@H](Cc1c[nH]c2ccccc12)C(=O)N[C@@H](CC(C)C)C(=O)N[C@H](C(=O)N[C@@H](CCCN=C(N)N)C(=O)NCC(=O)N[C@@H](CCCN=C(N)N)C(=O)NCC(=O)O)C(C)C)[C@@H](C)CC)C(=O)O (stereo partly drawn)
2 | 13 | 0.121 | CCCCCCCCCCCCCCCC(=O)NC(CCC(=O)NCCCC[C@H](NC(=O)[C@@H](NC(=O)[C@H](CC(C)C)NC(=O)[C@H](Cc1c[nH]c2ccccc12)NC(=O)[C@H](C)NC(=O)[C@@H](NC(=O)[C@H](Cc1ccccc1)NC(=O)[C@H](CCC(=O)O)NC(=O)[C@H](CCCN=C(N)N)NC(=O)[C@H](C)NC(=O)[C@H](C)NC(=O)[C@H](CCC(N)=O)NC(=O)CNC(=O)[C@H](CCC(=O)O)NC(=O)[C@H](CC(C)C)NC(=O)[C@H](Cc1ccc(O)cc1)NC(=O)[C@H](CO)NC(=O)[C@H](CO)NC(=O)[C@@H](NC(=O)[C@H](CC(=O)O)NC(=O)[C@H](CO)NC(=O)[C@@H](NC(=O)[C@H](Cc1ccccc1)NC(=O)[C@@H](NC(=O)CNC(=O)[C@H](CCC(=O)O)NC(=O)[C@H](C)NC(=O)[C@@H](N)Cc1c[nH]cn1)[C@@H](C)O)[C@@H](C)O)C(C)C)[C@@H](C)CC)C(C)C)C(=O)NCC(=O)N[C@@H](CCCCN=C(N)N)C(=O)NCC(=O)O)C(=O)O (stereo partly drawn)
3 | 12 | 0.0364 | CCCCCCCCCCCCCCCC(=O)NC(CCC(=O)NCCCC[C@H](NC(=O)CNC(=O)[C@H](CCCN=C(N)N)NC(=O)[C@@H](NC(=O)[C@H](CC(C)C)NC(=O)[C@H](Cc1c[nH]c2ccccc12)NC(=O)[C@H](C)NC(=O)[C@@H](NC(=O)[C@H](Cc1ccccc1)NC(=O)[C@H](CCC(=O)O)NC(=O)[C@H](CCCN=C(N)N)NC(=O)[C@H](C)NC(=O)[C@H](C)NC(=O)[C@H](CCC(N)=O)NC(=O)CNC(=O)[C@H](CCC(=O)O)NC(=O)[C@H](CC(C)C)NC(=O)[C@H](Cc1ccc(O)cc1)NC(=O)[C@H](CO)NC(=O)[C@H](CO)NC(=O)[C@@H](NC(=O)[C@H](CC(=O)O)NC(=O)[C@H](CO)NC(=O)[C@@H](NC(=O)[C@H](Cc1ccccc1)NC(=O)[C@@H](NC(=O)CNC(=O)[C@H](CCC(=O)O)NC(=O)[C@H](C)NC(=O)[C@@H](N)Cc1c[nH]cn1)[C@@H](C)O)[C@@H](C)O)C(C)C)[C@@H](C)CC)C(C)C)C(=O)NCC(=O)O)C(=O)O (stereo partly drawn) (H-HAEGTFTSDVSSYLEGQAAREFIAWLVRGK([ξγGlu-Palmitoyl])G-OH)

Second part, the compound before the results:

Row | SMILES | half-life [1] [h] | EC50 [2] [nM]
4 | CCCCCCCCCCCCCCCC(=O)NCCC(=O)NCCCC[C@H](NC(=O)[C@H](C)NC(=O)[C@H](C)NC(=O)[C@H](CCC(N)=O)NC(=O)CNC(=O)[C@H](CCC(=O)O)NC(=O)[C@H](CC(C)C)NC(=O)[C@H](Cc1ccc(O)cc1)NC(=O)[C@H](CO)NC(=O)[C@H](CO)NC(=O)[C@@H](NC(=O)[C@H](CC(=O)O)NC(=O)[C@H](CO)NC(=O)[C@@H](NC(=O)[C@H](Cc1ccccc1)NC(=O)[C@@H](NC(=O)CNC(=O)[C@H](CCC(=O)O)NC(=O)[C@H](C)NC(=O)[C@@H](N)Cc1c[nH]cn1)[C@@H](C)O)[C@@H](C)O)C(C)C)C(=O)N[C@@H](CCC(=O)O)C(=O)N[C@@H](Cc1ccccc1)C(=O)N[C@H](C(=O)N[C@@H](C)C(=O)N[C@@H](Cc1c[nH]c2ccccc12)C(=O)N[C@@H](CC(C)C)C(=O)N[C@H](C(=O)N[C@@H](CCCN=C(N)N)C(=O)NCC(=O)N[C@@H](CCCN=C(N)N)C(=O)NCC(=O)O)C(C)C)[C@@H](C)CC | 8.8 | 
5 | CCCCCCCCCCCCCCCC(=O)N[C@@H](CCC(=O)NCCCC[C@H](NC(=O)[C@H](C)NC(=O)[C@H](C)NC(=O)[C@H](CCC(N)=O)NC(=O)CNC(=O)[C@H](CCC(=O)O)NC(=O)[C@H](CC(C)C)NC(=O)[C@H](Cc1ccc(O)cc1)NC(=O)[C@H](CO)NC(=O)[C@H](CO)NC(=O)[C@@H](NC(=O)[C@H](CC(=O)O)NC(=O)[C@H](CO)NC(=O)[C@@H](NC(=O)[C@H](Cc1ccccc1)NC(=O)[C@@H](NC(=O)CNC(=O)[C@H](CCC(=O)O)NC(=O)[C@H](C)NC(=O)[C@@H](N)Cc1cnc[nH]1)[C@@H](C)O)[C@@H](C)O)C(C)C)C(=O)N[C@@H](CCC(=O)O)C(=O)N[C@@H](Cc1ccccc1)C(=O)N[C@H](C(=O)N[C@@H](C)C(=O)N[C@@H](Cc1c[nH]c2ccccc12)C(=O)N[C@@H](CC(C)C)C(=O)N[C@H](C(=O)N[C@@H](CCCNC(=N)N)C(=O)NCC(=O)N[C@@H](CCCNC(=N)N)C(=O)NCC(=O)O)C(C)C)[C@@H](C)CC)C(=O)O | 14 | 
6 | CCCCCCCCCCCCCCCC(=O)NC(CCC(=O)NCCCC[C@H](NC(=O)CNC(=O)[C@H](CCC(=O)O)NC(=O)[C@H](CC(C)C)NC(=O)[C@H](Cc1ccc(O)cc1)NC(=O)[C@H](CO)NC(=O)[C@H](CO)NC(=O)[C@@H](NC(=O)[C@H](CC(=O)O)NC(=O)[C@H](CO)NC(=O)[C@@H](NC(=O)[C@H](Cc1ccccc1)NC(=O)[C@@H](NC(=O)CNC(=O)[C@H](CCC(=O)O)NC(=O)[C@H](C)NC(=O)[C@@H](N)Cc1c[nH]cn1)[C@@H](C)O)[C@@H](C)O)C(C)C)C(=O)N[C@@H](C)C(=O)N[C@@H](C)C(=O)N[C@@H](CCCN=C(N)N)C(=O)N[C@@H](CCC(=O)O)C(=O)N[C@@H](Cc1ccccc1)C(=O)N[C@H](C(=O)N[C@@H](C)C(=O)N[C@@H](Cc1c[nH]c2ccccc12)C(=O)N[C@@H](CC(C)C)C(=O)N[C@H](C(=O)N[C@@H](CCCN=C(N)N)C(=O)NCC(=O)N[C@@H](CCCN=C(N)N)C(=O)NCC(=O)O)C(C)C)[C@@H](C)CC)C(=O)O (stereo partly drawn) (H-HAEGTFTSDVSSYLEGK([ξγGlu-Palmitoyl])AAREFIAWLVRGRG-OH) | 20 | 0.0301
7 | CCCCCCCCCC(CCCCC(=O)NCCCC[C@H](NC(=O)CNC(=O)[C@H](CCCN=C(N)N)NC(=O)[C@@H](NC(=O)[C@H](CC(C)C)NC(=O)[C@H](Cc1c[nH]c2ccccc12)NC(=O)[C@H](C)NC(=O)[C@@H](NC(=O)[C@H](Cc1ccccc1)NC(=O)[C@H](CCC(=O)O)NC(=O)[C@H](CCCN=C(N)N)NC(=O)[C@H](C)NC(=O)[C@H](C)NC(=O)[C@H](CCC(N)=O)NC(=O)CNC(=O)[C@H](CCC(=O)O)NC(=O)[C@H](CC(C)C)NC(=O)[C@H](Cc1ccc(O)cc1)NC(=O)[C@H](CO)NC(=O)[C@H](CO)NC(=O)[C@@H](NC(=O)[C@H](CC(=O)O)NC(=O)[C@H](CO)NC(=O)[C@@H](NC(=O)[C@H](Cc1ccccc1)NC(=O)[C@@H](NC(=O)CNC(=O)[C@H](CCC(=O)O)NC(=O)[C@H](C)NC(=O)[C@@H](N)Cc1c[nH]cn1)[C@@H](C)O)[C@@H](C)O)C(C)C)[C@@H](C)CC)C(C)C)C(=O)NCC(=O)O)C(=O)O (stereo partly drawn) (H-HAEGTFTSDVSSYLEGQAAREFIAWLVRGK(X1)G-OH) | 13 | 0.00789
8 | CCCCCCCCCCCCCCCC(=O)NC(CCC(=O)NCCCCC(NC(=O)[C@H](CCC(=O)O)NC(=O)[C@H](CCCN=C(N)N)NC(=O)CNC(=O)[C@H](CCCN=C(N)N)NC(=O)[C@@H](NC(=O)[C@H](CC(C)C)NC(=O)[C@H](Cc1c[nH]c2ccccc12)NC(=O)[C@H](C)NC(=O)[C@@H](NC(=O)[C@H](Cc1ccccc1)NC(=O)[C@H](CCC(=O)O)NC(=O)[C@H](CCCN=C(N)N)NC(=O)[C@H](C)NC(=O)[C@H](C)NC(=O)[C@H](CCC(N)=O)NC(=O)CNC(=O)[C@H](CCC(=O)O)NC(=O)[C@H](CC(C)C)NC(=O)[C@H](Cc1ccc(O)cc1)NC(=O)[C@H](CO)NC(=O)[C@H](CO)NC(=O)[C@@H](NC(=O)[C@H](CC(=O)O)NC(=O)[C@H](CO)NC(=O)[C@@H](NC(=O)[C@H](Cc1ccccc1)NC(=O)[C@@H](NC(=O)CNC(=O)[C@H](CCC(=O)O)NC(=O)CNC(=O)[C@@H](N)Cc1c[nH]cn1)[C@@H](C)O)[C@@H](C)O)C(C)C)[C@@H](C)CC)C(C)C)C(=O)O)C(=O)O (stereo partly drawn) (H-HGEGTFTSDVSSYLEGQAAREFIAWLVRGRE[ξK]([ξγGlu-Palmitoyl])-OH) | 11 | 0.135
